Data taken from ChEMBL document CHEMBL1157945, “Bioactive secolignans from Peperomia dindygulensis” (J Nat Prod, 2006).
pIC50: −log10 of the molar value.

Key:
A549 [1] = experiment: Antiinflammatory activity in human A549 cells assessed as inhibition of IL1alpha -induced ICAM1 induction incubated for 1 hr prior to IL1alpha challenge measured after 6 hrs; type: functional, cell-based
Outline: (§1)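 A549 cells grown in RPMI 1640 with 10% FBS and penicillin-streptomycin. Pretreated with serially varied compound concentrations for 1 h, then stimulated with IL-1α or TNF-α for 6 h. Cell-surface ICAM-1 detected with mouse anti-human ICAM-1 antibody plus peroxidase-conjugated goat anti-mouse IgG, read as absorbance. Expression as % of control = (sample+cytokine − no cytokine)/(cytokine − no cytokine) ×100; IC50 derived from this.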

A549 [2] = experiment: Antiinflammatory activity in human A549 cells assessed as inhibition of TNF-alpha-induced ICAM1 induction incubated for 1 hr prior to TNFalpha challenge measured after 6 hrs; type: functional, cell-based; outline: as §1
[3] = Reversal of multidrug resistance in human AD10 cells assessed as increase in calcein accumulation at 2.5 ug/ml relative to control; type: functional
Outline: (§2)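 Multidrug-resistant ovarian A2780 subline AD10, kept in RPMI-1640 with 10% FBS and 80 µg/mL kanamycin. Intracellular accumulation of the fluorescent efflux probe calcein AM measured with test compounds at 0.25, 2.5 and 25 µg/mL; verapamil as reference. Values given relative to untreated control or to verapamil; means of triplicates.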

[4] = Reversal of multidrug resistance in human AD10 cells assessed as increase in calcein accumulation at 2.5 ug/ml relative to verapamil; type: functional; outline: as §2
[5] = Reversal of multidrug resistance in human AD10 cells assessed as increase in calcein accumulation at 25 ug/ml relative to control; type: functional; outline: as §2
HepG2 = experiment: Cytotoxicity against human HepG2 cells; type: functional, cell-based
Outline: (§3)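 Growth inhibition in WI-38 fibroblasts (Eagle's MEM), VA-13 (RITC 80-7) and HepG2 (D-MEM) lines, each medium with 10% FBS and 80 µg/mL kanamycin.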

A549 [6] = experiment: Cytotoxicity against human A549 cells after 24 hrs by MTT assay; type: functional, cell-based; settings: A549, 24 h
Outline: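 A549 cells in RPMI 1640 with 10% FBS were exposed to serial dilutions of compound for 24 h. Viability read by MTT absorbance: % = (experimental − background)/(control − background) ×100. IC50 taken from viability data.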

WI-38 VA13 = experiment: Cytotoxicity against human VA13 cells; type: functional, cell-based; outline: as §3
[7] = Reversal of multidrug resistance in human AD10 cells assessed as increase in calcein accumulation at 0.25 ug/ml relative to verapamil; type: functional; outline: as §2
[8] = Reversal of multidrug resistance in human AD10 cells assessed as increase in calcein accumulation at 0.25 ug/ml relative to control; type: functional; outline: as §2
[9] = Cytotoxicity against human WI38 cells; type: cell-based; settings: WI-38; outline: as §3
[10] = Reversal of multidrug resistance in human AD10 cells assessed as increase in calcein accumulation at 25 ug/ml relative to verapamil; type: functional; outline: as §2

| SMILES | pIC50 (A549 [1]) | pIC50 (A549 [2]) | Activity [3] | Activity [4] | Activity [5] | pIC50 (HepG2) | pIC50 (A549 [6]) | pIC50 (WI-38 VA13) | Activity [7] | Activity [8] | pIC50 [9] | Activity [10] |
| --- | --- | --- | --- | --- | --- | --- | --- | --- | --- | --- | --- | --- |
| C=C1C(=O)OC[C@H]1C(c1cc(OC)c(O)c(OC)c1)c1cc(OC)c2c(c1)OCO2 (some centres not stated) | 5.37 | 5.50 | 98% | 85% | 125% | 4.65 | 4.07 | 4.87 | 98% | 104% | 4.68 | 83% |
| COc1cc(C(c2cc(OC)c3c(c2)OCO3)[C@@H]2CO[C@@H](O)[C@@H]2C)cc2c1OCO2 |  |  | 104% | 90% | 107% | 3.85 |  | 3.86 | 93% | 99% | 3.85 | 71% |
| COc1cc(C(c2cc(OC)c3c(c2)OCO3)[C@@H]2COC(=O)[C@H]2C)cc(OC)c1O (some centres not stated) |  |  | 104% | 90% | 107% | 3.80 |  | 3.95 | 93% | 99% | 3.76 | 71% |
| COc1cc(C(c2cc(OC)c3c(c2)OCO3)[C@@H]2COC(=O)[C@@H]2CO)cc(OC)c1OC (some centres not stated) |  |  | 109% | 94% | 125% | < 3.65 |  | < 3.65 | 98% | 105% | < 3.65 | 83% |
| COc1cc(C(c2cc(OC)c(OC)c(OC)c2)[C@@H]2COC(=O)[C@H]2C)cc(O)c1OC (some centres not stated) | 3.92 | 4.22 | 104% | 90% | 105% | < 3.64 | < 3.50 | < 3.64 | 95% | 101% | < 3.64 | 70% |
| COc1cc(C(c2cc(OC)c(OC)c(OC)c2)[C@@H]2COC(=O)[C@H]2C)cc(OC)c1O (some centres not stated) | 4.35 | 4.54 | 95% | 82% | 103% | 3.79 | < 3.50 | 3.82 | 90% | 96% | 3.74 | 68% |
| COc1cc(C(c2cc(OC)c3c(c2)OCO3)[C@@H]2COC(=O)[C@@H]2CO)cc2c1OCO2 |  |  | 95% | 82% | 105% | 4.01 | < 3.50 | 3.95 | 92% | 98% | 4.89 | 70% |
| COc1ccc(CCN(C)CCCC(C#N)(c2ccc(OC)c(OC)c2)C(C)C)cc1OC (configuration not stated) |  |  | 116% |  | 150% |  |  |  |  | 106% |  |  |
| COc1cc(C(c2cc(OC)c3c(c2)OCO3)[C@@H]2COC(=O)[C@@H]2COC(C)=O)cc(OC)c1O (single isomer, unassigned; (-)) |  |  | 104% | 89% | 104% | 4.12 |  | 4.82 | 101% | 108% | 4.83 | 69% |
| COc1cccc2c1C(=O)c1c(O)c3c(c(O)c1C2=O)C[C@@](O)(C(=O)CO)C[C@@H]3O[C@H]1C[C@H](N)[C@H](O)[C@H](C)O1 (stereo in doubt) [DOXORUBICIN] |  |  |  |  |  | 5.66 |  | 6.16 |  |  | 5.92 |  |
| CC(=O)O[C@H]1C(=O)[C@@]2(C)[C@H]([C@H](OC(=O)c3ccccc3)[C@]3(O)C[C@H](OC(=O)[C@H](O)[C@@H](NC(=O)c4ccccc4)c4ccccc4)C(C)=C1C3(C)C)[C@]1(OC(C)=O)CO[C@@H]1C[C@@H]2O [PACLITAXEL] |  |  |  |  |  |  |  | 8.23 |  |  | 7.33 |  |
| COc1cc(C(c2cc(OC)c3c(c2)OCO3)[C@@H]2COC(=O)[C@H]2C)cc2c1OCO2 [PEPEROMIN A] |  |  | 91% | 82% | 120% | < 3.62 | < 3.50 | < 3.62 | 90% | 85% | < 3.62 | 83% |
| COc1cc([C@@H](c2cc(OC)c3c(c2)OCO3)[C@@H]2COC(=O)[C@H]2C)cc(OC)c1OC [PEPEROMIN B] |  |  | 104% | 107% | 121% | 3.92 | < 3.50 | 4.86 | 132% | 111% | 5.04 | 81% |
| COc1cc(C(c2cc(OC)c(OC)c(OC)c2)[C@@H]2COC(=O)[C@H]2C)cc(OC)c1OC [PEPEROMIN C] | 3.61 | 3.90 | 115% | 118% | 138% | 3.72 | < 3.50 | 3.92 | 130% | 109% | 3.76 | 92% |
| C=C1C(=O)OC[C@H]1C(c1cc(OC)c2c(c1)OCO2)c1cc(OC)c2c(c1)OCO2 [PEPEROMIN E] |  |  | 102% | 88% | 132% | 4.92 | 4.10 | 5.71 | 96% | 102% | 5.92 | 88% |
